This passage reports viability, differential viability (reversal) and inhibition results from PubChem BioAssay.

The structures appear in SMILES notation. Calls of active or inactive are those of the source. Cut-off read from the data, not from the text of the source, unless noted: active = inhibition above about 30%; inactive = the rest.

Assay [1] can be described thus: reduced viability of SK-BR-3 breast cancer cells – cell-based, 24 h, human, pilot screen (AID 572;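 active = viability at or below 10% of carrier control in both of two separate runs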;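 note: compound exposure lasted between 18 and 24 h rather than exactly 24 h; 100% = carrier-treated control wells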). The settings on record: SK-BR-3 viability, CellTiter-Glo luminescence, at 10 µM, stronger effect = lower value.
A short description of assay [2]: HUVEC growth inhibition – cell-based, human, primary screen (AID 575;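 active = viability at or below 30% in both replicate assays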;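 note: 100% = median of untreated cell wells with 0.1% DMSO on each plate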). As to conditions: HUVEC proliferation, CellTiter-Glo luminescence, 72 h; at 10 µM; stronger effect = lower value. The procedure, abridged: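 Timing: 72 h treatment at 37 °C; material: HUVEC primary cells; technique: CellTiter-Glo luminescence measuring cellular ATP; controls: vehicle and MePR control wells; measure: percent of median DMSO-control luminescence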

Assay [3] can be described thus: H69AR cell proliferation blockers – human, duplicate replicates, primary screen (AID 580;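 active = viability at or under a set limit in both replicates, limit being median viability minus 3 SD, cut at about 48% in these data, passing the limit was not always enough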;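 note: 100% = mean luminescence of untreated wells and 0% = no signal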). The settings on record: H69AR lung tumor cells viability, ATP luminescence, 72 h; at 10 µM; stronger effect = lower value.
Assay [4] can be described thus: MRP1 drug-resistance reversers in H69AR cells – cell-based, doxorubicin co-treatment, pilot screen (AID 601;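 active = viability loss from added drug above about 55%, and viability with drug at most 40%, in both replicates, limit read from the data, passing the limit was not always enough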). As to conditions: CellTiter-Glo, 72 h, at 10 µM; for differential viability (reversal): stronger effect = higher value. A general note: Cellular ATP, detected with luciferase, serves as a proxy for viable cell number.
The nature of assay [5]: yeast transport mutant growth inhibition pilot in 384-well plates, post-Golgi transport modulator project (AID 636; in the data active = inhibition above about 31%). As to conditions: absorbance 615 nm, about 18 h, stronger effect = higher value.
A short description of assay [6]: growth suppression of yeast trafficking mutant, preliminary HTS, modulators of trafficking downstream of Golgi apparatus project, 1536-format plate, OD 615 nm (AID 637). As to conditions: yeast transport mutant growth, absorbance 615 nm, 18 h; stronger effect = higher value.
The mark [7] stands for this setting: H69AR cells + 2 uM doxorubicin, measured here: viability with 2 uM doxorubicin, stronger effect = lower value.
The mark [8] stands for this setting: H69AR cells, compound alone cytotoxicity.

The term viability denotes a read-out of living cells in per cent, often relative to untreated cells. Broadly, the inhibition is the relative decrease from the control value, in per cent. Turning to `O=S(=O)(c1cccc2c(S(=O)(=O)N3CCCC3)cccc12)N1CCCC1`, the viability in assay [1] is 72% (inactive); in assay [2] it was 107% (inactive); in assay [3], 93.5% (inactive); in assay [4] (setting [7]) it was 88.2%; in assay [4] (setting [8]), 93.5%. The differential viability (reversal) in assay [4] (H69AR cells + 2 uM doxorubicin) was 5.26% (inactive). Further, the inhibition in assay [5] is -9.18% (inactive); in assay [6], -0.55% (inactive).

On to `O=C(Nc1ccccc1-c1ccccc1)NC1CCN(C(=O)N2CCOCC2)CC1`, for which the viability in assay [1] is 108% (inactive); in assay [2], 95.9% (inactive); in assay [3], 103% (inactive); in assay [4] (setting [7]) it was 99.5%; in assay [4] (setting [8]), 103%. Moreover, in assay [4] (H69AR cells + 2 uM doxorubicin), the differential viability (reversal) is 3.68% (inactive). The inhibition in assay [5] was -3.29% (inactive); in assay [6], 4.03% (inactive).

Take `COc1ccc(C(C)NC(=O)c2ccoc2C)cc1OC` (stereo unspecified): the viability was 83% (inactive) in assay [1]; 91.3% (inactive) in assay [2]; 89.8% (inactive) in assay [3]; 94.7% in assay [4] (setting [7]); 89.8% in assay [4] (setting [8]). Moreover, the differential viability (reversal) in assay [4] (H69AR cells + 2 uM doxorubicin) was -4.93% (inactive). Also, the inhibition in assay [5] is -6.16% (inactive); in assay [6], 1.82% (inactive).

As for `CS(=O)(=O)N(CC(=O)NCc1ccncc1)Cc1ccc(Cl)cc1`, the viability is 104% (inactive) in assay [1]; 101% (inactive) in assay [2]; 98.3% (inactive) in assay [3]; 97.8% in assay [4] (setting [7]); 98.3% in assay [4] (setting [8]). For the same compound, the differential viability (reversal) in assay [4] (H69AR cells + 2 uM doxorubicin) was 0.52% (inactive). Besides, the inhibition in assay [5] was -8.36% (inactive); in assay [6] it was 0.81% (inactive).

`CC(=O)Nc1c(C(=O)O)[nH]c2ccccc12`: the viability in assay [1] is 103% (inactive); in assay [2] it was 97.9% (inactive); in assay [3], 104% (inactive); in assay [4] (setting [7]), 101%; in assay [4] (setting [8]), 104%. For the same compound, in assay [4] (H69AR cells + 2 uM doxorubicin), the differential viability (reversal) was 3.33% (inactive). Further, the results for the inhibition in assay [5] and in assay [6] were -4.46% (inactive) and -8.36% (inactive), respectively.

Regarding `CC(Cc1ccc(O)c(O)c1)C(C)Cc1ccc(O)c(O)c1` (stereo unspecified), the viability was 87% (inactive) in assay [1]; 22.3% (active) in assay [2]; 77.4% (inactive) in assay [3]; 79.1% in assay [4] (setting [7]); 77.4% in assay [4] (setting [8]). The differential viability (reversal) in assay [4] (H69AR cells + 2 uM doxorubicin) was -1.66% (inactive). Moreover, the inhibition in assay [5] is -5.45% (inactive); in assay [6], -6.33% (inactive).

Regarding `COc1ccc(-c2[nH]nc3c2C(c2ccncc2)C(C#N)=C(N)O3)cc1` (stereo unspecified), the viability in assay [1] was 71% (inactive); in assay [2], 122% (inactive); in assay [3] it was 92.2% (inactive); in assay [4] (setting [7]), 90%; in assay [4] (setting [8]) it was 92.2%. Further, the differential viability (reversal) in assay [4] (H69AR cells + 2 uM doxorubicin) is 2.15% (inactive). The inhibition was -5.81% (inactive) in assay [5] and -0.18% (inactive) in assay [6].

Consider `CCc1nc(SCC(=O)NCc2ccco2)c2c3c(sc2n1)CCCC3`, for which the viability in assay [1] was 97% (inactive); in assay [2] it was 78.8% (inactive); in assay [3], 67.8% (inactive); in assay [4] (setting [7]) it was 77.1%; in assay [4] (setting [8]), 67.8%. Moreover, the differential viability (reversal) in assay [4] (H69AR cells + 2 uM doxorubicin) was -9.31% (inactive). The results for the inhibition in assay [5] and in assay [6] were -3.12% (inactive) and -3.44% (inactive), respectively.

Take `Cc1cc(C(C)(C)C)c(O)c(C)c1CC1=NCCN1`: the viability was 95% (inactive) in assay [1]; 93.4% (inactive) in assay [2]; 92.5% (inactive) in assay [3]; 90.3% in assay [4] (setting [7]); 92.5% in assay [4] (setting [8]). Also, in assay [4] (H69AR cells + 2 uM doxorubicin), the differential viability (reversal) was 2.26% (inactive). The inhibition is -9.04% (inactive) in assay [5] and -3.23% (inactive) in assay [6].

In the case of `Cc1cc(C)n(C(C)n2nc(C)cc2C)n1`, the viability in assay [1] is 107% (inactive); in assay [2], 103% (inactive); in assay [3] it was 87.8% (inactive); in assay [4] (setting [7]), 78.8%; in assay [4] (setting [8]) it was 87.8%. The differential viability (reversal) in assay [4] (H69AR cells + 2 uM doxorubicin) is 9.01% (inactive). In addition, the values for the inhibition in assay [5] and in assay [6] were -7.87% (inactive) and -0.91% (inactive), respectively.

Take `CCN(CC)CCOC(=O)C1(c2ccc(OC)c(OC)c2)CCCC1`: the viability in assay [1] is 89% (inactive); in assay [2], 99.6% (inactive); in assay [3] it was 82.7% (inactive); in assay [4] (setting [7]), 80.5%; in assay [4] (setting [8]) it was 82.7%. In addition, in assay [4] (H69AR cells + 2 uM doxorubicin), the differential viability (reversal) was 2.25% (inactive). Also, the figures for the inhibition in assay [5] and in assay [6] were -5.14% (inactive) and 1.45% (inactive), respectively.

Take `Cc1nn(C)c(C)c1NC(=O)CSc1nc(Cc2ccccc2)nc2c1cnn2-c1ccccc1`: the viability in assay [1] is 116% (inactive); in assay [2] it was 88% (inactive); in assay [3], 78.8% (inactive); in assay [4] (setting [7]), 78.7%; in assay [4] (setting [8]), 78.8%. The differential viability (reversal) in assay [4] (H69AR cells + 2 uM doxorubicin) is 0.07% (inactive). The inhibition in assay [5] was -2.05% (inactive); in assay [6], 5.48% (inactive).
